Experimental data from ChEMBL document CHEMBL1124386, “Selective thyromimetics. Cardiac-sparing thyroid hormone analogues containing 3'-arylmethyl substituents” (J Med Chem, 1989).
≈ marks a conversion by molar mass, not a printed value. Calls of active or inactive are those of the source. No cut-off for these calls is given here.

Columns and labels:
Rattus norvegicus [1] = species on record: Rattus norvegicus; experiment: Selectivity ratio of ID50 in liver and heart
In short: (§1)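 Liver/heart selectivity in rats, calculated as (relative ID50)liver divided by (relative ID50)heart, from in vivo nuclear binding 1 h after intravenous dosing.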

Rattus norvegicus [2] = experiment: Potency for induction of GPDH (mitochondrial cytochrome C3-phosphoglycerate oxidoreductase) was measured 48 hours after single intramuscular injection relative to T3 in heart; type: functional
[3] = system: Thyroid hormone receptor (Rattus norvegicus); experiment: Binding affinity to thyroid hormone receptor, relative to 3,5,3' triiodothyronine receptor, in isolated nuclei of heart
Rattus norvegicus [4] = experiment: In vivo binding affinity for 3,5,3' triiodothyronine receptor of liver nuclei 1 hour after intravenous administration; type: organism-based
Rattus norvegicus [5] = experiment: In vivo binding affinity for 3,5,3'' triiodothyronine receptor of heart nuclei 1 hr after intravenous administration; type: organism-based
[6] = Binding affinity to the thyroid hormone receptor was determined in vitro in isolated nuclei of rat liver relative to 3,5,3' triiodothyronine; type: tissue-based
Rattus norvegicus [7] = experiment: Potency for induction of GPDH (mitochondrial cytochrome C 3-phosphoglycerate oxidoreductase) was measured 48 hr after single im injection relative to T3 in liver; LM=low maximal response after 2 daily doses of 50 mg/kg; type: functional, organism-based; set-up: dose 50 mg/kg; settings: filed as partial agonist
Rattus norvegicus [8] = experiment: Potency for induction of GPDH (mitochondrial cytochrome C 3-phosphoglycerate oxidoreductase) was measured 48 hr after single im injection relative to T3 in heart; LM=low maximal response after 2 daily doses of 50 mg/kg; type: functional, organism-based; set-up: dose 50 mg/kg; settings: filed as partial agonist
Rattus norvegicus [9] = experiment: Potency for induction of GPDH (mitochondrial cytochrome C3-phosphoglycerate oxidoreductase) was measured 48 hr after single im injection relative to T3 in heart; I=inactive after 2 daily doses of 50 mg/kg; type: functional, organism-based; set-up: dose 50 mg/kg
[10] = Selectivity, ratio between relative ID50 in liver and heart; in short: as §1
[11] = biological target: T1, Thyroid hormone receptor beta (Rattus norvegicus) (UniProt P18113); experiment: Binding affinity to the receptor was determined in nuclei of heart in vivo 1 hour after intravenous administration relative to 3,5,3' triiodothyronine receptor
T1 sequence (whole entry): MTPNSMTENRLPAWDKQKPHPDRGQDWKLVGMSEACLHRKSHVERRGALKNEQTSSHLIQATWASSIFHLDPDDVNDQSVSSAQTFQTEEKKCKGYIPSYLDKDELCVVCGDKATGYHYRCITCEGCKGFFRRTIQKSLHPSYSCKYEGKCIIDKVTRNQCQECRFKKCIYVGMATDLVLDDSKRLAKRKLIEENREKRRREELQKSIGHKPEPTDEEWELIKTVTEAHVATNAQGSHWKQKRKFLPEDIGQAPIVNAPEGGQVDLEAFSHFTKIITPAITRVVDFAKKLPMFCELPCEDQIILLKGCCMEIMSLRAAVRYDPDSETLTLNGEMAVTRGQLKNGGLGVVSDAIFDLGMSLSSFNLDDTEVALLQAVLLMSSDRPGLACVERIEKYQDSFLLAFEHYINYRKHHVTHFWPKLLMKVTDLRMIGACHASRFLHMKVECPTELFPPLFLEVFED

[12] = biological target: T1, Thyroid hormone receptor beta (Rattus norvegicus); experiment: Binding affinity to the receptor was determined in nuclei of liver In vivo 1 hour after intravenous administration relative to T3; type: organism-based
Rattus norvegicus [13] = experiment: Potency for induction of GPDH (mitochondrial cytochrome C3-phosphoglycerate oxidoreductase) was measured 48 hours after single intramuscular injection relative to T3 in liver; type: functional
Rattus norvegicus [14] = experiment: Percent increase in oxygen consumption after seven daily doses of test compound given perorally; I is inactive after 2 daily doses of 50 mg/kg; type: functional, organism-based; set-up: dose 50 mg/kg
In short: (§2)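 Euthyroid rats given seven daily doses, intramuscular or oral, by line; whole-body oxygen consumption measured as percent increase in metabolic rate.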

[15] = biological target: T1, Thyroid hormone receptor beta (Rattus norvegicus); experiment: Binding affinity to the receptor was determined in vitro in isolated nuclei of rat liver relative to T3; type: tissue-based
[16] = biological target: T1, Thyroid hormone receptor beta (Rattus norvegicus); experiment: Binding affinity to the receptor was determined in vivo in rat liver nuclei 1 h after intravenous administration relative to 3,5,3' triiodothyronine receptor
[17] = Aqueous solubility at 37 degree Celsius at pH 7.38; type: physicochemical
In short: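 Solubility in aqueous medium at 37 °C, pH 7.38; given in units of ×10^5 mol/L.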

Rattus norvegicus [18] = experiment: Percent increase in oxygen consumption after seven daily doses of test compound given perorally, with concentration of compound at 5 mg/kg; type: functional; settings: route oral; in short: as §2
[19] = Partition coefficient at 25 degree Celsius in octanol/aqueous buffer at pH 6.02; type: physicochemical
Rattus norvegicus [20] = experiment: Percent increase in oxygen consumption after seven daily doses of test compound given intramuscularly, with concentration of compound at 3.3 mg/kg; type: functional; settings: route intramuscular; in short: as §2
Rattus norvegicus [21] = experiment: Potency for induction of GPDH was measured 48 hr after single intramuscular injection relative to T3 in lheart; LM=low maximal response after 2 daily doses of 50 mg/kg; type: functional, organism-based; set-up: dose 50 mg/kg; settings: filed as partial agonist
[22] = biological target: T1, Thyroid hormone receptor beta (Rattus norvegicus); experiment: Binding affinity to the receptor was determined in nuclei of heart in vivo 1 hour after intravenous administration relative to T3; type: organism-based
[23] = biological target: T1, Thyroid hormone receptor beta (Rattus norvegicus); experiment: In vitro binding affinity to the receptor was determined in isolated nuclei of heart relative to T3
Rattus norvegicus [24] = experiment: Percent increase in oxygen consumption after seven daily doses of test compound given perorally, with concentration of compound at 0.1 mg/kg; type: functional; settings: dose 10 mg/kg; route oral; in the assay text read “10 mg/kg” for “0.1 mg/kg”; in short: as §2
[25] = biological target: T1, Thyroid hormone receptor beta (Rattus norvegicus); experiment: Binding affinity to the receptor was determined in isolated nuclei of heart in vitro relative to 3,5,3' triiodothyronine receptor
[26] = biological target: T1, Thyroid hormone receptor beta (Rattus norvegicus); experiment: Selectivity, ratio of relative ID50 in liver and heart; in short: as §1
Rattus norvegicus [27] = experiment: Potency for induction of GPDH (mitochondrial cytochrome C3-phosphoglycerate oxidoreductase) was measured 48 hours after single intramuscular injection relative to T3 in liver; LM is low maximal response after 2 daily doses of 50 mg/kg; type: functional
[28] = biological target: T1, Thyroid hormone receptor beta (Rattus norvegicus); experiment: Binding affinity to the receptor was determined in nuclei of liver In vivo 1 hour after intravenous administration relative to 3,5,3' triiodothyronine receptor; type: organism-based
Rattus norvegicus [29] = experiment: Potency for induction of GPDH (mitochondrial cytochrome C3-phosphoglycerate oxidoreductase) was measured 48 hr after single im injection relative to T3 in liver; I=inactive after 2 daily doses of 50 mg/kg; type: functional, organism-based; set-up: dose 50 mg/kg

SMILES	Ratio (Rattus norvegicus [1])	Relative IC50 [3]	Relative ID50 (Rattus norvegicus [4])	Relative ID50 (Rattus norvegicus [5])	Relative IC50 [6]	Relative ED50 (Rattus norvegicus [7])	Relative ED50 (Rattus norvegicus [9])	Ratio [10]	Relative ED50 (Rattus norvegicus [13])	further results
N[C@@H](Cc1cc(I)c(Oc2ccc(O)c(Cc3ccc([N+](=O)[O-])cc3)c2)c(I)c1)C(=O)O	13.8	64	9.8	0.71	20	Partial agonist	–	–	–	Relative ED50 (Rattus norvegicus [2]): 0.9
N[C@@H](Cc1cc(I)c(Oc2ccc(O)c(Cc3ccncc3)c2)c(I)c1)C(=O)O	4.38	15	7	1.6	8.5	Partial agonist	–	–	–	Relative ED50 (Rattus norvegicus [8]): Partial agonist
Cn1cc(Cc2cc(Oc3c(I)cc(C[C@H](N)C(=O)O)cc3I)ccc2O)ccc1=O	–	–	–	–	0.76	Partial agonist	inactive	74.1	–	–
N[C@@H](Cc1cc(I)c(Oc2ccc(O)c(Cc3ccccn3)c2)c(I)c1)C(=O)O	4.44	3.5	2.4	0.54	0.96	–	–	–	–	Relative ED50 (Rattus norvegicus [8]): Partial agonist
N[C@@H](Cc1cc(I)c(Oc2ccc(O)c(Cc3ccccc3)c2)c(I)c1)C(=O)O	–	–	–	–	15	–	–	17	2.2	Relative ED50 (Rattus norvegicus [2]): 0.5; Relative ID50 [11]: 0.3; Relative ID50 [12]: 5.1
Cc1cc(O)c(Cc2ccc(O)nc2)cc1Oc1c(I)cc(C[C@H](N)C(=O)O)cc1I	–	–	–	–	0.028	–	–	–	–	–
N[C@H](Cc1cc(I)c(Oc2ccc(O)c(Cc3ccc(O)nc3)c2)c(I)c1)C(=O)O	–	1.9	–	–	1.1	–	inactive	–	1	% increase O2 consumption (Rattus norvegicus [14]): inactive
N[C@@H](Cc1cc(I)c(Oc2ccc(O)c(Cc3ccc(O)c(F)c3)c2)c(I)c1)C(=O)O	1.62	31	0.6	0.37	31	Partial agonist	inactive	–	–	–
N[C@@H](Cc1cc(I)c(Oc2ccc(O)c(Cc3ccnc(O)c3)c2)c(I)c1)C(=O)O	–	–	–	–	–	Partial agonist	inactive	20	–	Relative IC50 [15]: 0.042; Relative ID50 [16]: 0.07
Cc1cc(Cc2cc(Oc3c(I)cc(C[C@H](N)C(=O)O)cc3I)ccc2O)ccc1O	3.5	9.7	0.35	0.1	7.4	Partial agonist	inactive	–	–	–
N[C@@H](Cc1cc(Cl)c(Oc2ccc(O)c(Cc3ccc(O)nc3)c2)c(Cl)c1)C(=O)O	–	0.53	13	0.5	0.49	–	–	–	1.2	solubility [17]: 100 µM (≈ 44.9 µg/mL); Relative ED50 (Rattus norvegicus [8]): Partial agonist; Increase (Rattus norvegicus [18]): 31%; logD [19]: 0.6; Increase (Rattus norvegicus [20]): 26%
N[C@@H](Cc1cc(I)c(Oc2ccc(O)c(Cc3ccccc3O)c2)c(I)c1)C(=O)O	–	–	–	–	0.81	Partial agonist	–	1	–	Relative ED50 (Rattus norvegicus [21]): Partial agonist; Relative ID50 [11]: 0.024; Relative ID50 [12]: 0.024
N#Cc1ccc(Cc2cc(Oc3c(I)cc(C[C@H](N)C(=O)O)cc3I)ccc2O)cc1	–	–	–	–	13	Partial agonist	inactive	27.7	–	Relative ID50 [11]: 0.22; Relative ID50 [12]: 6.1
CC(C)c1cc(Cc2cc(Oc3c(I)cc(C[C@H](N)C(=O)O)cc3I)ccc2O)ccc1O	1	4.4	0.11	0.11	0.67	Partial agonist	–	–	–	Relative ED50 (Rattus norvegicus [8]): Partial agonist
O=C(O)CCc1cc(Br)c(Oc2ccc(O)c(Cc3ccc(O)nc3)c2)c(Br)c1	–	–	–	–	–	–	–	–	2	Relative ID50 [22]: 4.2; Relative ED50 (Rattus norvegicus [2]): 0.04; Relative IC50 [23]: 33.2; Relative IC50 [15]: 31.6
N[C@@H](Cc1cc(I)c(Oc2ccc(O)c(Cc3ccc(O)nn3)c2)c(I)c1)C(=O)O	95	4	38	0.4	2	–	–	–	2.4	Relative ED50 (Rattus norvegicus [2]): <0.1; Increase (Rattus norvegicus [24]): 20%; Increase (Rattus norvegicus [20]): 19%
N[C@@H](Cc1cc(I)c(Oc2ccc(O)c(Cc3ccc(O)c(Cl)c3)c2)c(I)c1)C(=O)O	1	15	0.07	0.07	5.9	Partial agonist	inactive	–	–	–
N[C@@H](Cc1cc(I)c(Oc2ccc(O)c(Cc3ccc(F)cc3)c2)c(I)c1)C(=O)O	–	–	–	–	60	–	–	–	–	Relative ED50 (Rattus norvegicus [2]): 3.7; Relative IC50 [25]: 43; Ratio [26]: 11.4; Relative ID50 [11]: 8.6; Relative ED50 (Rattus norvegicus [27]): 5.7; Relative ID50 [28]: 98
Nc1ccc(Cc2cc(Oc3c(I)cc(C[C@H](N)C(=O)O)cc3I)ccc2O)cc1	9.13	1.1	0.21	0.023	0.63	–	inactive	–	–	Relative ED50 (Rattus norvegicus [29]): inactive
N[C@@H](Cc1cc(I)c(Oc2ccc(O)c(Cn3ccc(=O)cc3)c2)c(I)c1)C(=O)O	208	0.4	2.7	0.013	0.25	–	inactive	–	1.4	–
N[C@@H](Cc1cc(I)c(Oc2ccc(O)c(Cc3ccc(O)cn3)c2)c(I)c1)C(=O)O	12.4	15	31	2.5	20	–	–	–	1.7	Relative ED50 (Rattus norvegicus [8]): Partial agonist
N[C@@H](Cc1cc(I)c(Oc2ccc(O)c(Cc3ccc(O)cc3)c2)c(I)c1)C(=O)O	–	–	–	–	17	–	–	27.1	–	Relative ED50 (Rattus norvegicus [2]): <0.1; Relative ED50 (Rattus norvegicus [27]): 2.2; Relative ID50 [12]: 19
N[C@@H](Cc1cc(I)c(Oc2ccc(O)c(Cc3cnc(O)nc3)c2)c(I)c1)C(=O)O	–	–	–	–	–	–	inactive	45.2	–	Relative ED50 (Rattus norvegicus [29]): inactive; Relative IC50 [23]: 0.58; Relative IC50 [15]: 0.15; Relative ID50 [16]: 0.28
